These results are taken from ChEMBL document CHEMBL4325910, “Design and synthesis of rosiglitazone-ferulic acid-nitric oxide donor trihybrids for improving glucose tolerance” (Eur J Med Chem, 2019).

The source made the active and inactive calls. The rule behind the calls is not given here.

Data set [1] is described as follows: Metabolic stability in simulated intestinal fluid at pH 6.8 measured after 4 hrs by HPLC analysis. It counts as ADME. The following applies: read-out: Stability. The essentials: (§1)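 Gastric fluid was 1% pepsin in water, pH 1.5. Intestinal fluid was 1% trypsin with 0.68% KH2PO4, pH 6.8. Compound (100 mM DMSO stock) was diluted 1:1000 into each, in triplicate. Incubation was at 37 °C for 0, 2, 4, 6, 16 or 24 h. Acetonitrile (3 volumes) stopped it, then HPLC at 254 nm.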

Data set [2] can be described thus: Metabolic stability in simulated intestinal fluid at pH 6.8 measured after 2 hrs by HPLC analysis. It counts as ADME. The following applies: read-out: Stability. Put shortly:
as §1

Another data set relates to Mus musculus. The data set can be described thus: Antidiabetic activity in spontaneous db/db BKS.Cg-Dock7m +/+ Leprdb/J mouse assessed as decrease in fasting blood glucose level at 10 to 20 mg/kg, po administered as daily dose via gavage for 18 days measured on day 9 post last dose by glucometric analysis. Type of data set: functional, organism-based. The essentials: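 Male db/db mice (BKS.Cg-Dock7m +/+ Leprdb/J), 6 weeks old on purchase, randomized, n=8 per group. Dosed by gavage in 0.5% CMC-Na daily for 18 consecutive days. Vehicle-dosed db/db and C57BL/6 mice served as model and control. Fasting glucose was read by glucometer every three days. On day 12, after an overnight fast, 2 g/kg glucose was given orally. Blood glucose was read at 0–120 min and AUC calculated. Mean ± SEM.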

The subject of data set [3] is 3T3-L1. Description: Induction of nitric oxide mediated increase in insulin-stimulated 2-NBDG uptake in TNF-alpha-induced insulin resistant mouse 3T3L1 cells at 3 to 10 uM preincubated for 48 hrs followed by 2-NBDG addition measured after 30 mins in presence of insulin by fluorescence assay. It counts as functional, cell-based. Put shortly:
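Day-8 differentiated 3T3-L1 adipocytes received TNF-α (4 ng/mL) daily for 4 days. They were pretreated in triplicate for 48 h (C-PTIO 20 μM where indicated), then given 100 μM 2-NBDG at 37 °C for 30 min in the dark, with or without insulin. After KRP washes, fluorescence was read at Ex/Em 485/515 nm. Three experiments, mean ± SD.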

Data set [4] concerns 3T3-L1. The data set can be described thus: Inhibition of ROS production in TNF-alpha-induced insulin resistant mouse 3T3L1 cells at 3 to 10 uM after 48 hrs by DCFH-DA dye-based fluorescence assay. It counts as functional, cell-based.
For data set [5], the system named is 3T3-L1. The data set can be described thus: Inhibition of ROS production in TNF-alpha-induced insulin resistant mouse 3T3L1 cells at 3 to 10 uM after 48 hrs in presence of nitric oxide scavenger C-PTIO by DCFH-DA dye-based fluorescence assay. Type of data set: functional, cell-based.
The test system of data set [6] is 3T3-L1. The data set can be described thus: Induction of GSH level in TNF-alpha-induced insulin resistant mouse 3T3L1 cells at 3 to 10 uM after 48 hrs. Type of data set: functional, cell-based. Put shortly:
(§2)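 3T3-L1 preadipocytes were differentiated, and mature adipocytes made insulin resistant with TNF-α (4 ng/mL) daily for 4 days. Cells were then treated in triplicate for 48 h, with or without 20 μM C-PTIO. Lysate GSH, SOD and MDA were measured with kits. Three experiments, mean ± SD.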

Data set [7] has as its system 3T3-L1. The data set can be described thus: Induction of superoxide dismutase level in TNF-alpha-induced insulin resistant mouse 3T3L1 cells at 3 to 10 uM after 48 hrs. It counts as functional, cell-based. The essentials:
as §2

For data set [8], the system named is 3T3-L1. The data set can be described thus: Inhibition of MDA level in TNF-alpha-induced insulin resistant mouse 3T3L1 cells at 3 to 10 uM after 48 hrs. Type of data set: functional, cell-based.
Data set [9] can be described thus: Metabolic stability in simulated gastric fluid at pH 1.5 measured immediately after compound addition by HPLC analysis. It counts as ADME. The following applies: read-out: Stability. Put shortly: as §1
Data set [10] can be described thus: Metabolic stability in simulated gastric fluid at pH 1.5 measured after 6 hrs by HPLC analysis. The following applies: read-out: Stability. It counts as ADME. Put shortly: as §1
A short description of data set [11]: Metabolic stability in simulated gastric fluid at pH 1.5 measured after 24 hrs by HPLC analysis. It counts as ADME. The following applies: read-out: Stability. Put shortly:
as §1

Data set [12] is described as follows: Metabolic stability in human liver microsomes after 2 hrs in presence of NADPH by HPLC analysis. It counts as ADME, Microsome. Particulars: read-out: Stability. Put shortly: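 Compound (100 mM DMSO stock) was added in triplicate to 0.1 M phosphate buffer pH 7.4 with 3.3 mM MgCl2 and human liver microsomes, then preincubated 5 min at 37 °C. NADPH (1.3 mM stock) was added and incubation continued 0, 0.5, 1, 2 or 6 h. Acetonitrile quench, then HPLC at 254 nm.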
Background: Liver microsomes are a subcellular fraction often used to study metabolism.

Data set [13] is described as follows: Toxicity in spontaneous db/db BKS.Cg-Dock7m +/+ Leprdb/J mouse assessed as reduction in serum hematocrit value at 13.5 to 27 umol/kg, po administered as daily dose via gavage treated for 18 days. Type of data set: organism-based. Particulars: in vivo, 432 h.
The test system of data set [14] is Platelet. Description: Antiplatelet activity in platelet rich plasma (unknown origin) assessed as inhibition of arachidonic acid-induced platelet aggregation at 0.2 mM relative to control. Type of data set: functional.
Data set [15] relates to Platelet. Description: Antiplatelet activity in platelet rich plasma (unknown origin) assessed as inhibition of arachidonic acid-induced platelet aggregation at 0.4 mM relative to control. Type of data set: functional.
Data set [16] concerns Platelet. Description: Antiplatelet activity in platelet rich plasma (unknown origin) assessed as inhibition of arachidonic acid-induced platelet aggregation at 0.8 mM relative to control. Type of data set: functional.
The test system of data set [17] is Platelet. Description: Antiplatelet activity in platelet rich plasma (unknown origin) assessed as inhibition of ADP-induced platelet aggregation at 0.4 mM relative to control. Type of data set: functional.
In data set [18] the test system is Platelet. Description: Antiplatelet activity in platelet rich plasma (unknown origin) assessed as inhibition of ADP-induced platelet aggregation at 1.6 mM relative to control. Type of data set: functional.
For data set [19], the system named is Platelet. The data set can be described thus: Antiplatelet activity in platelet rich plasma (unknown origin) assessed as inhibition of ADP-induced platelet aggregation at 3.2 mM relative to control. It counts as functional.
Data set [20] can be described thus: Toxicity in ICR mouse assessed mouse mortality at 2000 mg/kg, po administered as single dose via gavage treated on day 1 and measured daily up to 14 days. Type of data set: organism-based. Particulars: in vivo, 336 h. Put shortly: (§3)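 Mice of both sexes, 7 weeks old, were randomized and given one oral gavage dose on day 1. Dose levels were 500, 1000, 2000, 3000, 4000 or 5000 mg/kg, or 2000, 4000 and 5000 mg/kg, with n = 10 per group. Behaviour, health and mortality were checked daily for 14 days, and total deaths were counted on day 14. LD50 was calculated with 95% confidence limits.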

The subject of data set [21] is 3T3-L1. Description: Inhibition of ROS production in TNF-alpha-induced insulin resistant mouse 3T3L1 cells at 10 uM after 48 hrs in presence of nitric oxide scavenger C-PTIO by DCFH-DA dye-based fluorescence assay. It counts as functional, cell-based.
The test system of data set [22] is Platelet. Description: Antiplatelet activity in platelet rich plasma (unknown origin) assessed as inhibition of arachidonic acid-induced platelet aggregation at 1 mM relative to control. It counts as functional.
Data set [23] deals with Platelet. Description: Antiplatelet activity in platelet rich plasma (unknown origin) assessed as inhibition of arachidonic acid-induced platelet aggregation at 8 mM relative to control. It counts as functional.
The test system of data set [24] is Platelet. The data set can be described thus: Antiplatelet activity in platelet rich plasma (unknown origin) assessed as inhibition of arachidonic acid-induced platelet aggregation at 16 mM relative to control. It counts as functional.
The test system of data set [25] is Platelet. The data set can be described thus: Antiplatelet activity in platelet rich plasma (unknown origin) assessed as inhibition of ADP-induced platelet aggregation at 4 mM relative to control. It counts as functional.
Data set [26] has as its system Platelet. The data set can be described thus: Antiplatelet activity in platelet rich plasma (unknown origin) assessed as inhibition of ADP-induced platelet aggregation at 16 mM relative to control. It counts as functional.
The nature of data set [27]: Toxicity in ICR mouse assessed mouse mortality at 500 mg/kg, po administered as single dose via gavage treated on day 1 and measured daily up to 14 days. It counts as organism-based. The following applies: in vivo, 336 h. Put shortly:
as §3

Take `CCN(CC)/[N+]([O-])=N/OCOC(=O)/C=C/c1ccc(OC(=O)OCN2C(=O)SC(Cc3ccc(OCCN(C)c4ccccn4)cc3)C2=O)c(OC)c1` (stereo not drawn): in data set [1], the remaining at 4 h was 96.9%. Moreover, the remaining at 2 h in data set [2] was 97.7%; in [12], 85.3%. The outcome in the data set with Mus musculus, in the data set with 3T3-L1 [3], with 3T3-L1 [6] and in the data set with 3T3-L1 [7] was Active. In addition, the inhibition result in the data set with 3T3-L1 [4] and with 3T3-L1 [8] was “Active” each time. Moreover, the inhibition (usually the percentage by which the read-out fell short of the control) in the data set with 3T3-L1 [5] is “inactive”. For the same compound, the remaining at 0 h in data set [9] was 100%. For the same compound, the remaining at 6 h in [10] was 93.6%. Besides, the remaining at 24 h in data set [11] was 82.6%. Also, the Activity entry in data set [13] and in data set [20] was “Non-Toxic” in each case. Also, the inhibition at 200 µM in the data set with Platelet [14] was 30.2%. The inhibition at 400 µM in the data set on Platelet [15] came to 40.6%; in the data set on Platelet [17], 18.8%. Further, in the data set with Platelet [16], the inhibition at 800 µM stood at 51.6%. The inhibition at 1600 µM with Platelet [18] was 47%. Also, in the data set with Platelet [19], the inhibition at 3200 µM came to 57.3%.
In the case of `CN(CCOc1ccc(CC2SC(=O)NC2=O)cc1)c1ccccn1` (stereo not drawn) [ROSIGLITAZONE], the inhibition entry with 3T3-L1 [21] is “inactive”. In the data set with Platelet [22], the inhibition at 1000 µM came out at 14.8%. Further, the inhibition at 8000 µM in the data set on Platelet [23] stood at 54.4%. The inhibition at 16000 µM stood at 67.2% with Platelet [24] and 68.9% with Platelet [26]. Also, the inhibition at 4000 µM in the data set with Platelet [25] was 43.1%. The Activity entry in data set [27] is reported as “Non-Toxic”.
